In publication PMC6142812 (Bioorganic & medicinal chemistry letters, 2018):
One block for each molecule: values may come before it.

Columns and labels:
rat mGlu5 = rat mGlu5 (Rattus norvegicus, UniProt P31424); assay: Calcium mobilization rat mGlu5 functional assay; type: cell-based; settings: for mGlu5 pIC50 (±SEM): rat mGlu5 in HEK293A cells, EC80 glutamate, avg. of n ≥ 3; for fold more active than 11: mGlu5 potency relative to compound 11
[1] = Rat pharmacokinetics study, intravenous dosing; type: in vivo; settings: compound 14; male Sprague-Dawley rats, IV 1.0 mg/kg, n=2
In short: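 Single IV dose of 1.0 mg/kg test compound given to male Sprague-Dawley rats (n=2). Half-life, mean residence time, plasma clearance and steady-state volume of distribution were derived for the parent and for its alcohol metabolite.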

[2] = Stability in rat whole blood at 37 °C; type: in vitro ADME; settings: one hour
[3] = Metabolic stability in rat S9 hepatic fractions with and without NADPH; type: in vitro ADME; settings: for CLHEP (predicted hepatic clearance): QH = 70; for CLint scaled at 1 h: rat, liver S9 hepatic fractions, CLINT (intrinsic clearance)
[4] = Metabolic stability in human S9 hepatic fractions with and without NADPH; type: in vitro ADME; settings: for CLHEP (predicted hepatic clearance): QH = 21; for CLint scaled at 1 h: human, liver S9 hepatic fractions, CLINT (intrinsic clearance)
[5] = system: other seven mGlu receptors; settings: comparators 1 and 2, previously published; cited from earlier work

Chain of rat mGlu5 (P31424 21-1203): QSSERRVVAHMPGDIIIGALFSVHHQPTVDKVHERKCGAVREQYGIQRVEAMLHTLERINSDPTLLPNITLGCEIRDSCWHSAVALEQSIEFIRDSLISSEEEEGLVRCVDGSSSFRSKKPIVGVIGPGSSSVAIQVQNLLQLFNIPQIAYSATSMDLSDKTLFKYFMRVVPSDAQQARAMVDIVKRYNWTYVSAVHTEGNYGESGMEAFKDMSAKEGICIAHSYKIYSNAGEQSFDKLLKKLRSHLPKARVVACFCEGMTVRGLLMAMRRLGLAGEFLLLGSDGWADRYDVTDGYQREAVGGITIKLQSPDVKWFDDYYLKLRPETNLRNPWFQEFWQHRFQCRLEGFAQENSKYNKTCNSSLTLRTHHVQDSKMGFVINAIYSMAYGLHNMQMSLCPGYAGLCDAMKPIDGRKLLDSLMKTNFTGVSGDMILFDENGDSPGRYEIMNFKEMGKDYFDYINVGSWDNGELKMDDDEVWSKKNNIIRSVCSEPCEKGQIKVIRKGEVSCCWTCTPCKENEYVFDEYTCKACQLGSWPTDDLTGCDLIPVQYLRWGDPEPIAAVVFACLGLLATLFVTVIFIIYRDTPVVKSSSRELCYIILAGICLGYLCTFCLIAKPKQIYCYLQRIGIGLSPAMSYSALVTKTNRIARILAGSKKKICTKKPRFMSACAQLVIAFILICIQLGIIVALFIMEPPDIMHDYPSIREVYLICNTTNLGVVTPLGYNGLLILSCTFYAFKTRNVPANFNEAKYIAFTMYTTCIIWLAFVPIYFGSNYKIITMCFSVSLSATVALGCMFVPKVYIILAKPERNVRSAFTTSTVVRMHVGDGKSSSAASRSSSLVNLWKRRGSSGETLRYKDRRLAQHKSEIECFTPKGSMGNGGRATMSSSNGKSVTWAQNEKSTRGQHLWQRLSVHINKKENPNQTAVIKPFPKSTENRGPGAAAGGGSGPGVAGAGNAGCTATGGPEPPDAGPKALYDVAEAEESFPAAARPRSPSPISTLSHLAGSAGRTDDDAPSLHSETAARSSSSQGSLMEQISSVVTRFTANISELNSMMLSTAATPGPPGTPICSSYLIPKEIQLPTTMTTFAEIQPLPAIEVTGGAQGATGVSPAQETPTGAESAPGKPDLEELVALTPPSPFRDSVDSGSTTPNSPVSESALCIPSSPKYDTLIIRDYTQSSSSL

fold drop in mGlu5 potency (rat mGlu5; relative to compound 27 (methyl to cyclopropyl)): 3.5 fold
SMILES: O=C(Nc1nc(C2CC2)cs1)c1cc(C(F)(F)c2cncnc2)cc2cccnc12 [Compound 36]

mGlu5 pIC50 (±SEM) (rat mGlu5): < 4.5
SMILES: N#Cc1ccnc(NC(=O)c2cc(C(F)(F)c3cncnc3)cc3cccnc23)c1 [Compound 35]

potency versus mGlu5 (in words) (rat mGlu5; compared with compound 2): similarly potent
SMILES: O=C(Nc1ccc(F)cn1)c1cc(Oc2cncc(F)c2)cc2cccnc12 [Compound 3]

mGlu5 pIC50 (±SEM) (rat mGlu5): < 4.5
SMILES: COc1ccnc(NC(=O)c2cc(C(F)(F)c3cncnc3)cc3cccnc23)c1 [Compound 34]

fold more active than 11 (rat mGlu5): more than 10 fold
SMILES: Cc1cccc(NC(=O)c2cc(C(=O)c3cncnc3)cc3cccnc23)n1 [Compound 12]

fold more active than 11 (rat mGlu5): more than 10 fold
SMILES: O=C(c1cncnc1)c1cc(C(=O)Nc2ccc(F)cn2)c2ncccc2c1 [Compound 13]

mGlu5 pIC50 (±SEM) (rat mGlu5): < 4.5
SMILES: N#Cc1ccc(NC(=O)c2cc(C(F)(F)c3cncnc3)cc3cccnc23)nc1 [Compound 32]

Clp [1]: 3430 mL/min/kg
conversion to metabolite (ketone reduction, alcohol 53) [2]: near complete conversion
SMILES: Cc1csc(NC(=O)c2cc(C(=O)c3cncnc3)cc3cccnc23)n1 [Compound 14]

CLHEP (predicted hepatic clearance) ([3]; rat S9, +NADPH, CLHEP = (QH × CLINT)/(QH + CLINT)): 51.8 mL/min/kg
CLHEP (predicted hepatic clearance) ([3]; rat S9, −NADPH): 23.2 mL/min/kg
CLint scaled at 1 h ([3]; rat S9, +NADPH): 199 mL/min/kg
CLint scaled at 1 h ([3]; rat S9, −NADPH): 34.7 mL/min/kg
CLHEP (predicted hepatic clearance) ([4]; human S9, +NADPH, CLHEP = (QH × CLINT)/(QH + CLINT)): 17.3 mL/min/kg
CLHEP (predicted hepatic clearance) ([4]; human S9, −NADPH): 12.6 mL/min/kg
CLint scaled at 1 h ([4]; human S9, +NADPH): 98.2 mL/min/kg
CLint scaled at 1 h ([4]; human S9, −NADPH): 31.3 mL/min/kg
SMILES: Cc1csc(NC(=O)c2cc(C(F)c3cncnc3)cc3cccnc23)n1 (stereo not drawn) [Compound 21]

SMILES: O=C(Nc1ccc(F)cn1)c1cc(Oc2cncc(F)c2)cn2ncnc12 [Compound 2]
selectivity vs. other mGlus [5]: >500
